Measurements: PMC10527432 (Cell, 2023)
Entries after “also recorded” stand apart in the source; their conditions may differ. Where two headings read alike, the source gives them in different places. One block for each compound: values may come before it.

Experiments:
[1] = test system: α-Syn aggregation; conditions: cited from earlier work
[2] = molecular target: aggregated α-Syn in PD/DLB patients (Homo sapiens, UniProt P37840); assay: Saturation binding assay with insoluble α-Syn fraction from PD/DLB brain
How it was run: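 Insoluble α-Syn was extracted from frozen PD and DLB brain in 50 mM Tris-HCl pH 7.4, 800 mM NaCl, 10 mM NaF, 5 mM EDTA at 100,000 × g. Pellets were re-extracted with buffer containing 1% Triton X-100, then 1% Triton X-100 plus 30% sucrose. A final 1% sarkosyl step ran overnight, followed by a 100,000 × g spin.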

[3] = molecular target: α-Syn deposits in PD/DLB brain homogenates (Homo sapiens, UniProt P37840); assay type: binding
How it was run: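 Brain lysates from 4 control and 4 patient cases were normalized for aggregate levels by pS129 western blot. Homogenates (0.2 mg/ml) were incubated with [18F]-labelled test compound (5–900 nM) for 1 h at 37 °C in 50 mM Tris-HCl, 50 mM NaCl, 0.5% sodium ascorbate, pH 7.4. Samples were then filtered, washed twice and counted by scintillation.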

[4] = molecular target: Aβ fibrils in AD patients (Homo sapiens, UniProt P05067); assay: Saturation binding assay with insoluble Aβ fraction from AD brain
Aβ fibrils in AD patients, sequence (P05067 672-711 limits assumed): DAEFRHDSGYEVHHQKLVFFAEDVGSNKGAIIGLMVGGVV
How it was run: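 Insoluble Aβ was extracted from AD gray matter by homogenization in 0.32 M sucrose, mesh sieving, and centrifugation in 1 M sucrose. This was followed by collagenase/dispase (2 mg/ml) digestion for 16 h at 37 °C and a discontinuous 1.05–1.8 M sucrose gradient.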

[5] = test system: α-Syn aggregates in macaque brain; assay: PET imaging in non-human primate PD models; assay type: in vivo, rhesus macaques; conditions: control macaques
[6] = molecular target: α-Syn aggregates in macaque brain (Homo sapiens, UniProt P37840, A53T); assay: PET imaging in non-human primate PD models; assay type: in vivo, rhesus macaques; conditions: macaques injected with AAV-α-Syn A53T
[7] = molecular target: Tau fibrils in AD patients (Homo sapiens, UniProt P10636); assay: Saturation binding assay with insoluble Tau fraction from AD brain
Tau fibrils in AD patients, sequence (P10636 623-708 limits assumed): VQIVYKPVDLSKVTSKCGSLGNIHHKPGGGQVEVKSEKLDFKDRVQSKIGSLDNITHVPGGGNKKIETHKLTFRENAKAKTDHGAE
How it was run: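 Insoluble Tau was extracted from AD brain in 10 mM Tris-HCl pH 7.4, 0.8 M NaCl, 1 mM EGTA, 10% sucrose. Sequential centrifugations up to 100,000 × g were performed at 4 °C. The pellet was resuspended in 20 mM Tris-HCl pH 7.4, 100 mM NaCl and run over a Superose 6 column.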

[8] = molecular target: LBs in human brain sections (Homo sapiens, UniProt P37840); assay: Autoradiography with human brain slices; assay type: binding; conditions: PD versus AD patients; 4 nM tracer
How it was run: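 Post-mortem human brain slices, stored at −20 °C, were preincubated in PBS + 0.1% BSA (pH 7.4) to reach room temperature. They were then incubated with [18F]-labelled tracer at room temperature for 30 min, rinsed in cold buffer and once in distilled water, and dried. Slices were exposed to imaging plates for 3 h before development.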

[9] = test system: Aβ plaques or NFTs; assay: Counter-staining of mouse brain sections; conditions: Tau P301S, 5xFAD, 3xTg mice
How it was run: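 Cortical slices from 14-month-old 3xTg, 6-month-old Tau P301S and 12-month-old 5xFAD mice were fixed and incubated with primary antibodies for 12 h at 4 °C. Alexa Fluor-conjugated secondary antibodies were applied for 3 h at room temperature, with DAPI (1 μg/ml) nuclear counterstain. Slices were imaged by confocal microscopy.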

[10] = molecular target: α-Syn deposits in mouse brain sections (Homo sapiens, UniProt P37840, A53T); assay: Staining of mouse brain sections containing α-Syn deposits; conditions: SN of AAV-α-Syn A53T-injected mice
[11] = test system: synthetic α-Syn aggregates and Aβ fibrils; conditions: cited from earlier work
[12] = molecular target: Tau fibrils (Homo sapiens, UniProt P10636); assay: [18F]-F0502B saturation binding assay with Tau PFFs; conditions: read-out: KD, Tau fibrils, 1 μM PFFs
Tau fibrils, sequence (P10636 1-441 isoform P10636-8): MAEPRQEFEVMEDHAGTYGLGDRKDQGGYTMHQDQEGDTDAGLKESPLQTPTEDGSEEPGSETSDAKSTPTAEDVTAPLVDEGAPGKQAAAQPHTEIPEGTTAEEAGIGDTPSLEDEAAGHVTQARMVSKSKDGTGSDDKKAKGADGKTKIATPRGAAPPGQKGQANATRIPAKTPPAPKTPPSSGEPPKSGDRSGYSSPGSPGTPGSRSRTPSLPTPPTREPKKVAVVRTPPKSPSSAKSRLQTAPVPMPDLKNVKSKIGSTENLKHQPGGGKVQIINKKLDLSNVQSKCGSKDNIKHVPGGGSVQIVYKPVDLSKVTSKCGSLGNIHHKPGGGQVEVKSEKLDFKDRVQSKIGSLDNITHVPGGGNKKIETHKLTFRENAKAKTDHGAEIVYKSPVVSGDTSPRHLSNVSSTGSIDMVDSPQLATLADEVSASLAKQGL
How it was run: (§1)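 PFFs (1 μM) were incubated with [18F]-labelled test compound (5–900 nM) for 1 h at 37 °C in 30 mM Tris-HCl pH 7.4, 0.1% BSA, 0.5% sodium ascorbate. Nonspecific binding was defined with 2 μM unlabeled compound. Samples were filtered, washed twice and counted by scintillation, in duplicate. Kd and Bmax were obtained by nonlinear fit to Y = Bmax*X/(X+Kd).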

[13] = molecular target: Aβ1–42 fibrils (Homo sapiens, UniProt P05067); assay: [18F]-F0502B saturation binding assay with Aβ PFFs; conditions: read-out: KD, Aβ fibrils, 1 μM PFFs
Aβ1–42 fibrils, sequence (P05067 672-713 limits assumed): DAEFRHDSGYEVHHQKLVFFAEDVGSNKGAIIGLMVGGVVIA
How it was run: as §1

[14] = molecular target: α-Syn fibrils (Homo sapiens, UniProt P37840); assay: [18F]-F0502B saturation binding assay with α-Syn PFFs; conditions: read-out: KD, α-Syn fibrils, 1 μM PFFs
How it was run: as §1

[15] = molecular target: α-Syn aggregates (Homo sapiens, UniProt P37840, A53T); assay: Ex vivo staining after i.v. F0502B in AAV-α-Syn A53T mice; design: species or system mouse; conditions: 2 mg/kg i.v., 2 h
How it was run: (§2)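 Eight-month-old mice received test compound at 2 mg/kg via the tail vein, and brain sections were prepared 2 h later. Sections were stained with anti-Aβ, anti-p-Tau (AT8), anti-p-α-Syn S129 and ThS, and co-localization was assessed. Cortex was examined for 5xFAD, 3xTg and Tau P301S mice. SN was examined for mice given unilateral stereotaxic AAV9-α-Syn A53T into SN at 3 months.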

[16] = test system: Aβ plaques or NFTs in AD; assay: Counter-staining of AD patient brain sections; design: species or system human; conditions: AD patients
[17] = molecular target: aggregated α-Syn in PD brains (Homo sapiens, UniProt P37840); assay: In vitro competition assay against [3H]BF-227 in postmortem PD brain tissue; assay type: binding; conditions: read-out: Ki against [3H]BF227; postmortem PD brain tissue homogenate
How it was run: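 Postmortem PD brain homogenate (α-Syn aggregates, no other amyloid) was used at a final 100 μg tissue/mL in PBS/0.1% BSA, pH 7.0. Unlabeled test compound (0.1–1000 nM; 0.25% DMSO final) was combined with [3H]BF-227 solution (~2 nM). 100% inhibition was defined by displacement with 1 μM unlabeled compound. Each concentration was run in triplicate, giving Ki.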

[18] = test system: Aβ or Tau aggregates; assay: Ex vivo staining after i.v. F0502B in 5xFAD, 3xTg, Tau P301S mice; design: species or system mouse; conditions: 2 mg/kg i.v., 2 h
How it was run: as §2

[19] = molecular target: α-Syn pathology in DLB and MSA patient brain (Homo sapiens, UniProt P37840); assay: Staining of DLB and MSA patient brain sections; conditions: DLB and MSA patients
[20] = In vivo pharmacokinetics study in mice, i.v.; conditions: i.v. 5 mg/kg
How it was run: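 Male ICR mice received 5 mg/kg i.v. Test compound was measured in plasma and brain homogenates at successive time points, with 3 mice per time point. Brain/plasma ratios, plasma half-life and clearance were derived; data are mean ± SD.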

[21] = molecular target: α-Syn PFFs (Homo sapiens, UniProt P37840); assay: Fibril binding assay; conditions: fluorescence, 0.08 μM fibrils, 5 μM compound
How it was run: (§3)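 In the fluorescence screen, test compound (5 μM) in 50 mM Tris-HCl, 50 mM NaCl, pH 7.4 was added to fibrils or monomers (0.08 μM) in triplicate wells. Fluorescence was read at each compound's own excitation/emission wavelengths. α-Syn fibrils were commercial, dissolved to 1 mg/ml in PBS. Tau PFFs were assembled from 3 mg/mL protein with 12.5 μM heparin for 7 days at 37 °C with shaking; mixed 3R-4R fibrils used 0N3R and 2N4R at 1.5 mg/ml each.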

[22] = molecular target: Aβ PFFs (Homo sapiens, UniProt P05067); assay: Fibril binding assay; conditions: fluorescence; 0.08 μM fibrils, 5 μM compound
Aβ PFFs, sequence (P05067 672-713 limits assumed): as above

[23] = molecular target: Tau PFFs (Homo sapiens, UniProt P10636); assay: Fibril binding assay; conditions: fluorescence; 0.08 μM fibrils, 5 μM compound; regardless of 3R or 4R Tau
Tau PFFs, sequence (P10636 1-441 isoform P10636-8): as the sequence (P10636 1-441 isoform P10636-8) above
How it was run: as §3

[24] = test system: α-Syn aggregates in primary neurons; assay: Fluorescence staining of primary neurons containing α-Syn aggregates; assay type: cell-based, rat; conditions: AAV-α-Syn + α-Syn PFFs, fluorescence microscopy
How it was run: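 Primary embryonic rat neurons were cultured at 37 °C in 5% CO2 and infected with AAV-α-Syn at DIV7. At DIV12 they received sonicated α-Syn PFFs at 100 ng/ml final, with monomer as control. Test compound was then added and binding to the intracellular aggregates was assessed by fluorescence microscopy.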

[25] = Toxicology test in mice; assay type: in vivo; conditions: C57BL/6 mice
[26] = test system: α-Syn deposits in mouse brain sections; assay: Staining of mouse brain sections containing α-Syn deposits; conditions: SNCA transgenic mice treated with rotenone

Compound: Oc1ccc(-c2cc(-c3cccc(Br)c3)n[nH]2)cc1O [anle138c]
- inhibition of α-Syn aggregation [1]: complete the inhibition of α-Syn aggregation; also recorded: strong inhibition of α-Syn aggregation

Compound: Cc1cc2nc(/C=C/c3ccc(O)c(Br)c3)sc2cc1N(C)CCOCC[18F] [[^18F]-F0502B]
- Bmax, aggregated α-Syn in DLB patients ([2]; DLB): 12.30 fmol/nmol
- Bmax, aggregated α-Syn in PD patients ([2]; PD): 14.95 fmol/nmol
- specific binding in PD/AD/healthy control tissues ([3]; total and nonspecific binding curves, frontal cortex): only specific binding with PD tissues but not AD or control tissues
- Bmax, Aβ fibrils in AD patients [4]: 2.34 fmol/nmol
- PET signal in brain [5]: devoid of radiotracer retention
- PET signal in brain [6]: demonstrable signals in the striatal regions
- Bmax, Tau fibrils in AD patients [7]: 1.14 fmol/nmol
- autoradiographic binding to human brain sections [8]: selectively associated with LBs in brain sections from PD but not AD patients

- staining of α-Syn deposits in mouse brain sections [10]: stained all of these aggregates
Compound: thioflavin-S [ThS, reference compound]
- staining of Aβ plaques or NFTs in mouse brain sections [9]: stained all of these aggregates

Compound: CN(C)c1ncc(/C=C/c2nc3ccc(OCCF)cc3o2)s1 [BF-227]
- binding to α-Syn aggregates and Aβ fibrils in vitro [11]: binds to both synthetic α-Syn aggregates and Aβ fibrils in vitro

Compound: Cc1cc2nc(/C=C/c3ccc(O)c(Br)c3)sc2cc1N(C)CCOCCF [[^18F]-F0502B]
- Kd ([4]; read-out: KD, Aβ fibrils in AD patients): 108 nM
- Kd [12]: 120 nM
- Kd [13]: 109 nM
- Kd ([7]; read-out: KD, Tau fibrils in AD patients): 151 nM
- Kd [14]: 11 nM

Compound: Cc1cc2nc(/C=C/c3ccc(O)c(Br)c3)sc2cc1N(C)CCOCCF [F0502B]
- ex vivo staining of α-Syn aggregates after i.v. injection [15]: selectively stains α-Syn aggregates
- Kd ([2]; read-out: KD, aggregated α-Syn in DLB patients, DLB): 6.23 nM
- Kd ([2]; read-out: KD, aggregated α-Syn in PD patients, PD): 3.68 nM
- staining of Aβ plaques or NFTs in AD brains [16]: but not Aβ plaques or NFTs
- Kd ([3]; read-out: KD for α-Syn deposits in PD brains, PD brains): 4.26 to 7.32 nM
- Kd ([3]; read-out: Kd, DLB brain homogenates, unfractionated human DLB brain homogenates): 9.79 nM
- Kd ([3]; read-out: Kd, PD brain homogenates, unfractionated human PD brain homogenates): 4.26 nM
- Ki [17]: 3.4 nM
- ex vivo staining of Aβ or Tau aggregates after i.v. injection [18]: not Aβ or Tau aggregates
- staining of α-Syn pathology in patient brain slides [19]: specific association of F0502B with α-Syn aggregates
- staining of Aβ plaques or NFTs in mouse brain sections [9]: but not Aβ plaques or NFTs; also recorded: weakly associated with Aβ aggregates
- Cl rate [20]: approximately 33.6 L/h/kg
- plasma half-life t1/2 [20]: 6.9 min
- brain versus plasma (B/P) ratio ([20]; 1 min): 0.106
- brain versus plasma (B/P) ratio ([20]; 1 h): 13.37
- binding selectivity toward α-Syn PFFs versus Aβ and Tau PFFs ([21]; counter screening): stronger binding affinity with α-Syn PFFs than with Aβ and Tau PFFs
- binding activities toward α-Syn PFFs ([21]; ThT positive control): specifically bound α-Syn fibrils
- binding to Aβ fibrils [22]: poorly bound
- binding to Tau fibrils [23]: poorly bound
- signals in neurons with α-Syn aggregates [24]: specific association of F0502B with α-Syn aggregates
- effect on complete cell count or liver/renal functions [25]: did not alter complete cell count or liver/renal functions
- staining of α-Syn inclusions [26]: stained the α-Syn inclusions that were positive for p-S129 and 5G4
- staining of α-Syn deposits in mouse brain sections [10]: specific association of F0502B with α-Syn aggregates
